Columns and labels:
[1] = tested on: Staphylococcus aureus; assay: Antibacterial activity against Staphylococcus aureus ATCC 29213 after 16 to 20 hrs by broth microdilution method; assay type: functional
Procedure, shortened: (§1)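 Broth microdilution per CLSI. Bacteria grown 4-6 h (about 10⁸ CFU/mL), then diluted to about 10⁶ CFU/mL. Medium: Mueller-Hinton broth, except Luria-Bertani broth for E. coli. Compounds in sterile water, twofold series 256-0.5 µg/mL, mixed 1:1 with inoculum, 37 °C for 16-20 h. MIC is the lowest concentration without visible growth. Duplicate wells; experiment repeated at least twice.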

[2] = tested on: Enterococcus faecalis; assay: Antibacterial activity against Enterococcus faecalis ATCC 29212 after 16 to 20 hrs by broth microdilution method; assay type: functional; procedure, shortened: as §1
[3] = tested on: Escherichia coli; assay: Antibacterial activity against Escherichia coli ATCC 25922 after 16 to 20 hrs by broth microdilution method; assay type: functional; procedure, shortened: as §1
[4] = tested on: Salmonella enterica; assay: Antibacterial activity against Salmonella enterica ATCC 13076 after 16 to 20 hrs by broth microdilution method; assay type: functional; procedure, shortened: as §1
[5] = Hemolytic activity in sheep RBC after 1 hr; assay type: ADME, cell-based, Ovis aries, Erythrocyte; details: sheep red blood cells (erythrocytes)
Procedure, shortened: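 Sheep red blood cells (150 µL suspension) mixed with 50 µL of compound dilutions (5120-10 µg/mL), 1 h at 37 °C, then centrifuged. Supernatant read at 540 nm. Percent hemolysis calculated relative to RBC-only control (0%) and 0.1% Triton X-100 (100%).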

[6] = tested on: Staphylococcus aureus; assay: Antibacterial activity against methicillin-resistant Staphylococcus aureus clinical isolate 1105183 cono7 after 16 to 20 hrs by broth microdilution method; assay type: functional
Procedure, shortened: (§2)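 CLSI broth microdilution in Mueller-Hinton broth. A 4-6 h culture was diluted to about 10⁶ CFU/mL and mixed 1:1 with compound dilutions prepared at 256 to 0.5 µg/mL from aqueous stocks. Plates were incubated at 37 °C for 16-20 h and read visually for MIC. Each concentration was run in duplicate, and the experiment was repeated at least twice. Vancomycin and meropenem were comparators.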

[7] = tested on: Staphylococcus aureus; assay: Antibacterial activity against methicillin-resistant Staphylococcus aureus clinical isolate 20130911034sau after 16 to 20 hrs by broth microdilution method; assay type: functional; procedure, shortened: as §2
[8] = tested on: Staphylococcus aureus; assay: Antibacterial activity against methicillin-resistant Staphylococcus aureus clinical isolate 0831010 after 16 to 20 hrs by broth microdilution method; assay type: functional; procedure, shortened: as §2
[9] = tested on: Staphylococcus aureus; assay: Antibacterial activity against methicillin-resistant Staphylococcus aureus clinical isolate 1104060 after 16 to 20 hrs by broth microdilution method; assay type: functional; procedure, shortened: as §2
[10] = tested on: Staphylococcus aureus; assay: Antibacterial activity against methicillin-resistant Staphylococcus aureus clinical isolate 20131012632sau after 16 to 20 hrs by broth microdilution method; assay type: functional; procedure, shortened: as §2
[11] = tested on: Staphylococcus aureus; assay: Antibacterial activity against methicillin-resistant Staphylococcus aureus clinical isolate 1207007 after 16 to 20 hrs by broth microdilution method; assay type: functional; procedure, shortened: as §2
[12] = tested on: Staphylococcus aureus; assay: Antibacterial activity against methicillin-resistant Staphylococcus aureus clinical isolate 1-may after 16 to 20 hrs by broth microdilution method; assay type: functional; procedure, shortened: as §2
[13] = tested on: Staphylococcus aureus; assay: Antibacterial activity against methicillin-resistant Staphylococcus aureus clinical isolate 0906202 after 16 to 20 hrs by broth microdilution method; assay type: functional; procedure, shortened: as §2
[14] = tested on: Staphylococcus aureus; assay: Antibacterial activity against methicillin-resistant Staphylococcus aureus clinical isolate 1208143 after 16 to 20 hrs by broth microdilution method; assay type: functional; procedure, shortened: as §2
[15] = tested on: Klebsiella pneumoniae; assay: Antibacterial activity against drug-resistant carbapenemase producing Klebsiella pneumoniae clinical isolate KP-14-8 after 16 to 20 hrs by broth microdilution method; assay type: functional; procedure, shortened: as §2
[16] = tested on: Klebsiella pneumoniae; assay: Antibacterial activity against drug-resistant carbapenemase producing Klebsiella pneumoniae clinical isolate KP-13-45 after 16 to 20 hrs by broth microdilution method; assay type: functional; procedure, shortened: as §2
[17] = tested on: Klebsiella pneumoniae; assay: Antibacterial activity against drug-resistant carbapenemase producing Klebsiella pneumoniae clinical isolate KP-14-3 after 16 to 20 hrs by broth microdilution method; assay type: functional; procedure, shortened: as §2
[18] = tested on: Klebsiella pneumoniae; assay: Antibacterial activity against drug-resistant carbapenemase producing Klebsiella pneumoniae clinical isolate KP-14-1 after 16 to 20 hrs by broth microdilution method; assay type: functional; procedure, shortened: as §2
[19] = tested on: Klebsiella pneumoniae; assay: Antibacterial activity against drug-resistant carbapenemase producing Klebsiella pneumoniae clinical isolate KP-14-4 after 16 to 20 hrs by broth microdilution method; assay type: functional; procedure, shortened: as §2
[20] = tested on: Klebsiella pneumoniae; assay: Antibacterial activity against drug-resistant carbapenemase producing Klebsiella pneumoniae clinical isolate KP-13-54 after 16 to 20 hrs by broth microdilution method; assay type: functional; procedure, shortened: as §2
[21] = tested on: Klebsiella pneumoniae; assay: Antibacterial activity against drug-resistant carbapenemase producing Klebsiella pneumoniae clinical isolate KP-14-2 after 16 to 20 hrs by broth microdilution method; assay type: functional; procedure, shortened: as §2
[22] = tested on: Klebsiella pneumoniae; assay: Antibacterial activity against drug-resistant carbapenemase producing Klebsiella pneumoniae clinical isolate EC-13-23 after 16 to 20 hrs by broth microdilution method; assay type: functional; procedure, shortened: as §2
[23] = tested on: Klebsiella pneumoniae; assay: Antibacterial activity against drug-resistant carbapenemase producing Klebsiella pneumoniae clinical isolate KP-14-5 after 16 to 20 hrs by broth microdilution method; assay type: functional; procedure, shortened: as §2
[24] = tested on: Klebsiella pneumoniae; assay: Antibacterial activity against drug-resistant carbapenemase producing Klebsiella pneumoniae clinical isolate KP-13-55 after 16 to 20 hrs by broth microdilution method; assay type: functional; procedure, shortened: as §2
[25] = tested on: Klebsiella pneumoniae; assay: Antibacterial activity against drug-resistant carbapenemase producing Klebsiella pneumoniae clinical isolate KP-14-45 after 16 to 20 hrs by broth microdilution method; assay type: functional; procedure, shortened: as §2
[26] = tested on: Klebsiella pneumoniae; assay: Antibacterial activity against drug-resistant carbapenemase producing Klebsiella pneumoniae clinical isolate KP-14-18 after 16 to 20 hrs by broth microdilution method; assay type: functional; procedure, shortened: as §2
[27] = tested on: Escherichia coli; assay: Antibacterial activity against drug-resistant NDM1 producing Escherichia coli clinical isolate EC-13-49 after 16 to 20 hrs by broth microdilution method; assay type: functional; procedure, shortened: as §2
[28] = tested on: Escherichia coli; assay: Antibacterial activity against drug-resistant NDM1 producing Escherichia coli clinical isolate Ecl-14-58 after 16 to 20 hrs by broth microdilution method; assay type: functional; procedure, shortened: as §2
[29] = tested on: Escherichia coli; assay: Antibacterial activity against drug-resistant NDM1 producing Escherichia coli clinical isolate KP-13-58 after 16 to 20 hrs by broth microdilution method; assay type: functional; procedure, shortened: as §2
[30] = tested on: Escherichia coli; assay: Antibacterial activity against drug-resistant NDM1 producing Escherichia coli clinical isolate Ecl-13-62 after 16 to 20 hrs by broth microdilution method; assay type: functional; procedure, shortened: as §2
[31] = tested on: Escherichia coli; assay: Antibacterial activity against drug-resistant NDM1 producing Escherichia coli clinical isolate EC-14-54 after 16 to 20 hrs by broth microdilution method; assay type: functional; procedure, shortened: as §2
[32] = tested on: Escherichia coli; assay: Antibacterial activity against drug-resistant NDM1 producing Escherichia coli clinical isolate Ecl-14-59 after 16 to 20 hrs by broth microdilution method; assay type: functional; procedure, shortened: as §2
[33] = tested on: Escherichia coli; assay: Antibacterial activity against drug-resistant NDM1 producing Escherichia coli clinical isolate EA-14-61 after 16 to 20 hrs by broth microdilution method; assay type: functional; procedure, shortened: as §2
[34] = tested on: Escherichia coli; assay: Antibacterial activity against drug-resistant NDM1 producing Escherichia coli clinical isolate Ecl-14-56 after 16 to 20 hrs by broth microdilution method; assay type: functional; procedure, shortened: as §2
[35] = tested on: Escherichia coli; assay: Antibacterial activity against drug-resistant NDM1 producing Escherichia coli clinical isolate 1460 after 16 to 20 hrs by broth microdilution method; assay type: functional; procedure, shortened: as §2
[36] = tested on: Escherichia coli; assay: Antibacterial activity against drug-resistant NDM1 producing Escherichia coli clinical isolate SM-15-84 after 16 to 20 hrs by broth microdilution method; assay type: functional; procedure, shortened: as §2
[37] = tested on: Escherichia coli; assay: Antibacterial activity against drug-resistant NDM1 producing Escherichia coli clinical isolate CF-15-61 after 16 to 20 hrs by broth microdilution method; assay type: functional; procedure, shortened: as §2
[38] = tested on: Escherichia coli; assay: Antibacterial activity against drug-resistant NDM1 producing Escherichia coli clinical isolate CF-13-61 after 16 to 20 hrs by broth microdilution method; assay type: functional; procedure, shortened: as §2

Q: What does the source list for `CCCCCCCC[N+](C)(C)CC(=O)Nc1ccc(C(=O)/C=C/c2ccco2)cc1.[Cl-]`?
A: MIC [1]: 1 µg/mL; MIC [2]: 4 µg/mL; MIC [3]: 4 µg/mL; MIC [4]: 16 µg/mL; HC50 at 1 h [5]: 137 µg/mL; MIC [6]: 4 µg/mL; MIC [7]: 2 µg/mL; MIC [8]: 2 µg/mL; MIC [9]: 32 µg/mL; MIC [10]: 8 µg/mL; MIC [11]: 2 µg/mL; MIC [12]: 4 µg/mL; MIC [13]: 16 µg/mL; MIC [14]: 2 µg/mL; MIC [15]: 16 µg/mL; MIC [16]: 32 µg/mL; MIC [17]: 32 µg/mL; MIC [18]: 32 µg/mL; MIC [19]: 16 µg/mL; MIC [20]: 16 µg/mL; MIC [21]: 2 µg/mL; MIC [22]: 8 µg/mL; MIC [23]: 16 µg/mL; MIC [24]: 32 µg/mL; MIC [25]: 32 µg/mL; MIC [26]: 32 µg/mL; MIC [27]: 16 µg/mL; MIC [28]: 16 µg/mL; MIC [29]: 4 µg/mL; MIC [30]: 8 µg/mL; MIC [31]: 32 µg/mL; MIC [32]: 16 µg/mL; MIC [33]: 16 µg/mL; MIC [34]: 16 µg/mL; MIC [35]: 16 µg/mL; MIC [36]: 32 µg/mL; MIC [37]: 16 µg/mL; MIC [38]: 64 µg/mL

From ChEMBL document CHEMBL4138242, “Synthesis and antibacterial evaluation of novel cationic chalcone derivatives possessing broad spectrum antibacterial activity” (Eur J Med Chem, 2018)
